Screening results from PubChem.
XBP1 UPR activ = activators of adaptive XBP1 UPR arm, primary screen, cell-based, CHO-XBP1 luciferase reporter, luminescence, uHTS; IRE1-XBP1 UPR activation; percent of tunicamycin response, DMSO as zero; actives 0.33% (n = 330,000); activation, % at 20 µM;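 active = versus positive control, 20 µM dose yields 30% or more activation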
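Test system: CHO-XBP1 luciferase reporter cells | Buffer or medium: Serum-containing F12 medium, 10% FBS | Schedule: 6 h compound exposure at 37 °C, 5% CO2 | Detection: Steady-Glo luciferase glow luminescence, 10 min after reagent addition | Read-out basis: Activation, % of tunicamycin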
p97 ATPase inh = inhibitors of human p97 ATPase, primary screen, biochemical. Transitional endoplasmic reticulum ATPase (Homo sapiens), P55072. recombinant p97 ATPase, Kinase-Glo ATP luminescence, 3 h. inhibition, % at 8 µM. actives 0.42% (n = 220,000); in the data active = inhibition above about 15%
Target sequence (P55072 whole entry, looked up): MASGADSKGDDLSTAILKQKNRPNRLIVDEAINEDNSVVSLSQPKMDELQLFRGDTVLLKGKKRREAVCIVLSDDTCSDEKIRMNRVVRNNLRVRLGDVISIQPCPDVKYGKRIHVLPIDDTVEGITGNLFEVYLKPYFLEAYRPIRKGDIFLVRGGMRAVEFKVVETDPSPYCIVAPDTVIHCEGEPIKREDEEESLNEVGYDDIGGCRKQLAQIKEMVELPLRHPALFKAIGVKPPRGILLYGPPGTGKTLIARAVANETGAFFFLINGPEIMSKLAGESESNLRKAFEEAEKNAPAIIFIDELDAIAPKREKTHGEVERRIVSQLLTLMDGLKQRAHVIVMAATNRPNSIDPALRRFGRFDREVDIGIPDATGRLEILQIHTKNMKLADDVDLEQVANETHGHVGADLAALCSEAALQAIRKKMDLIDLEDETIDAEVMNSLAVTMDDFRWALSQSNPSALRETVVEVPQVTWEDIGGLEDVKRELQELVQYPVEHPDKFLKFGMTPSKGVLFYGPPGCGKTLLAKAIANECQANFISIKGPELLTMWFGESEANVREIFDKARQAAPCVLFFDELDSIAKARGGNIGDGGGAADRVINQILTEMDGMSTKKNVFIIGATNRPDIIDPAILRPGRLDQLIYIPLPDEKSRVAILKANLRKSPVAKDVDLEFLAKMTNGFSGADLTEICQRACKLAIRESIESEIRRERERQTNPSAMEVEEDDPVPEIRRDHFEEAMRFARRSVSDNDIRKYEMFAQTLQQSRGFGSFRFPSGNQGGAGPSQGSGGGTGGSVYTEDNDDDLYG
PfM18AAP inh-1 = PfM18AAP inhibitors, malaria aminopeptidase, primary screen, biochemical, QFRET, recombinant enzyme; M18 aspartyl aminopeptidase (Plasmodium falciparum 3D7); actives 1.2% (n = 290,000); inhibition, % at 7.35 µM; AID 1822, 2009; H-Glu-NHMec fluorogenic cleavage;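 active = inhibition above the campaign mean inhibition over all tested compounds plus 3 SD, cut at about 28% in these data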
CHOP inhibitor = inhibitors of CHOP promoter induction, primary screen, cell-based, unfolded protein response, luciferase reporter; CHO-K1 CHOP-promoter luciferase, tunicamycin-induced, 15-18 h; inhibition, % at 10 µM; actives 3.8% (n = 220,000); AID 2732, 2010;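 active = compounds that reduced the stress-induced luciferase reporter signal by more than about 70% of percent inhibition, limit read from the data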
HCV NS3 hel inh = inhibitors of HCV NS3 helicase, primary screen, biochemical, Cy5 molecular beacon fluorescence. Hepatitis C virus NS3 helicase. NS3 helicase DNA unwinding. inhibition, % at 10.9 µM. actives 0.56% (n = 290,000). AID 1800, 2009;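 active = inhibition above the mean of all tested compounds plus 3 SD, set per campaign, cut at about 35% in these data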
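Material: hepatitis C virus NS3 helicase domain fragment enzyme; measured by: Cy5 fluorescence, 0 and 60 min reads; control set: DMSO and thioflavine S; incubation: 60 min unwinding reaction at 25 °C after ATP addition; read-out basis: % inhibition from 60/0 min fluorescence ratio, DMSO 0%, thioflavine S 100%; repeats: singlicate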
CHOP UPR activ = activators of apoptotic CHOP UPR arm, primary screen, cell-based, CHO-CHOP luciferase reporter, luminescence, uHTS; actives 0.34% (n = 330,000); UPR activation; percent of tunicamycin response over DMSO baseline; activation, % at 10 µM; AID 449763, 2010;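 active = at 10 µM dose, activation of 40% or more, normalized to positive control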
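System: CHO-CHOP luciferase reporter cell line | Buffer or medium: F12 medium containing 10% fetal bovine serum | Doses: One dose, 10 µM in 0.5% DMSO | Times: 6 h compound exposure at 37 °C after overnight seeding | Signal: Luciferase luminescence | Read-out: % activation vs tunicamycin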
PfM18AAP inh-2 = PfM18AAP inhibitors, malaria aminopeptidase, confirmation, biochemical, QFRET, recombinant enzyme, triplicate; shares compounds with PfM18AAP inh-1; inhibition, % at 7.35 µM; actives 28% (n = 2,400); H-Glu-NHMec fluorogenic cleavage;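 active = mean inhibition over replicate wells above the hit cutoff set for the earlier primary screen, cut at about 29% in these data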
CTSL1 confirm = cathepsin L1 inhibitors, retest, confirmation, counter-screen for PFM18AAP inhibitor project, biochemical, QFRET, triplicate | inhibition, % at 5.96 µM | purified cathepsin L1, Z-Leu-Arg-MCA fluorescence | 2,400 tested, under 10 active | shares compounds with PfM18AAP inh-1;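 active = average inhibition across replicates above the hit cutoff set in the earlier primary screen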
Numbers stand for hits; 0 = inactive; - = not tested or not shown. Hits are enriched below; roughly 4.5% of the tested compounds scored in any of these assays.

SMILES	XBP1 UPR activ	p97 ATPase inh	PfM18AAP inh-1	CHOP inhibitor	HCV NS3 hel inh	CHOP UPR activ	PfM18AAP inh-2	CTSL1 confirm
CC1CN(C(=O)c2ccccc2OCc2ccccc2Cl)CC(C)O1 (centres undefined)	0	-	-	-	-	0	-	-
O=C(NC(=S)Nn1cnnc1)c1ccccc1Cl	0	0	83	0	0	0	52	0
CCNc1nc(-c2cc(C)n(Cc3ccco3)c2C)cs1	0	0	0	0	0	0	-	-
COc1ccc(/C(C)=N/Nc2nc3ccccc3nc2C)cc1OC	0	0	39	0	0	0	0	0
COc1cccc2c(N/N=C/c3ccc(O)c(O)c3)cc(C)nc12	0	-	56	-	0	0	32	0
NC(=O)NNc1ncc(C(F)(F)F)cc1Cl	0	0	45	0	0	0	36	0
Cc1cccc2sc(NNC(=O)c3ccc(S(=O)(=O)N4CCc5ccccc5C4)cc3)nc12	0	0	37	0	0	0	0	0
Cc1ccc(Nc2nc(/N=C/NO)n[nH]2)cc1C	0	0	33	0	0	0	0	0
CCCC[C@@H]1CNCCN1CCCc1cc(OC)c(OC)c(OC)c1	0	-	-	-	-	0	-	-
O=C(NC(=S)Nn1cnnc1)c1ccc(F)cc1Cl	0	-	78	-	0	0	55	0
Cc1ccc(NC(=O)CN2CCCCCC2)cc1Br	0	0	0	0	0	0	-	-
C/C(=N\N1C(=O)CSC1=S)c1ccc(Br)cc1	0	0	50	0	0	0	0	0
CCCCn1c(=O)c2ccccc2n2c(=S)[nH]nc12	0	-	32	-	0	0	0	0
COC(=O)[C@H]1C[C@H](C(=O)O)[C@@H](C)C1(C)C	0	-	-	-	-	0	-	-
Cc1cc(C)nc(SC/C=C/c2ccccc2)n1	0	-	34	-	0	0	0	0
S=c1[nH]nc(COc2ccccc2)n1/N=C/c1ccc(Br)cc1	0	-	0	-	0	0	-	-
Cc1ccc2c(c1)C(c1ccncc1)=NNC(c1cccnc1)=N2	0	0	0	0	0	0	-	-
CCC(=O)Nc1ccc(NC(=O)c2cccc3c(Br)cccc23)cc1	0	-	45	-	0	0	0	0
Cc1ccc(NC(=O)c2sc3nc(N4CCOCC4)c4c(c3c2N)CC(C)(C)OC4)cc1	0	-	39	-	0	0	0	0
CCN(CCCNC(=O)C1CCCN(S(=O)(=O)CC)C1)c1cccc(C)c1 (centres undefined)	0	0	47	0	0	0	0	0
Cc1csc(NC(=O)CSc2nnc(-c3ccccc3)o2)n1	0	0	0	0	0	0	-	-
COc1ccc(Oc2nc(C)cc(C)c2S(C)(=O)=O)cc1	0	0	0	0	0	0	-	-
COc1ccc(C(=O)NCc2nnc(SCC(=O)Nc3nnc(C)s3)o2)cc1OC	0	0	47	0	0	0	0	0
CN(C)/N=C/C=C1\CCC/C(=C\c2ccc(F)c(F)c2)C1=O	0	0	38	0	0	0	0	0
O=C(c1ccc(N2CCOCC2)c([N+](=O)[O-])c1)N1CCCC(C(F)(F)F)C1 (centres undefined)	0	-	-	-	-	0	-	-
SMILES	XBP1 UPR activ	p97 ATPase inh	PfM18AAP inh-1	CHOP inhibitor	HCV NS3 hel inh	CHOP UPR activ	PfM18AAP inh-2	CTSL1 confirm
C=CCNC(=S)NNc1nc2c(c(=O)[nH]1)C1(CCCC1)Cc1ccccc1-2	0	0	0	0	0	0	-	-
O=C(NC(=S)Nc1ccc(NC(=O)c2cccs2)cc1)c1ccco1	0	0	0	0	0	0	-	-
C/C(=N\Nc1nc(C(=O)O)cs1)c1ccccc1	0	0	42	0	0	0	0	0
Cc1cccc(N2N=C(C(=O)Nc3ccc(Cl)c(S(=O)(=O)N4CCOCC4)c3)CCC2=O)c1	0	-	-	-	-	0	-	-
O=C(CCN1C(=O)c2ccccc2C1=O)Nn1cnnc1	0	0	45	0	0	0	46	0
CC1Cc2ccccc2N1C(=O)c1ccc(F)c(S(=O)(=O)N2CCOCC2)c1 (centres undefined)	0	-	-	-	-	0	-	-
N#C/C(=C\c1c(F)cccc1Cl)C(=O)NC1CC1	0	-	0	-	0	0	-	-
COc1ccc(C(=O)OCC(=O)Nc2nnc(-c3ccccc3)o2)cc1	0	-	42	-	0	0	0	0
CCOc1ccc(C(=O)NC(Cc2ccccc2)C(=O)OC)cc1 (centres undefined)	0	0	0	0	0	0	-	-
CCc1c(C)sc(NC(=O)c2noc(C)c2[N+](=O)[O-])c1C#N	0	0	37	0	0	0	0	0
CC(C)C1Nc2ccc(C(=O)O)cc2C2C=CCC21 (centres undefined)	0	0	0	0	0	0	-	-
COc1ccc(-c2nnc(SCC(=O)Nc3ccccc3)n2C)cc1	0	0	0	0	0	0	-	-
CCOc1ccc(CC(=O)Nc2cc(=O)n(C)c(=O)n2C)cc1	0	0	0	0	0	0	-	-
O=C(Nc1cccnc1)C(Cc1ccccc1)n1cccc1 (centres undefined)	0	0	0	0	0	0	-	-
CCCCOC(=O)n1c(=S)oc2cc(Cl)ccc21	0	0	0	0	0	0	-	-
Cc1cc(N/N=C/c2ccc(O)cc2)nc(NS(=O)(=O)c2ccccc2)n1	0	0	43	0	0	0	0	0
Cc1ccc(S(=O)(=O)N(C)c2ccc(C(=O)N(CC(C)C)C3CCS(=O)(=O)C3)cc2)cc1 (centres undefined)	0	-	-	-	-	0	-	-
CC1(C)Cc2c(c(N3CCOCC3)nc3sc(C(=O)Nc4ccc(Cl)cc4)c(N)c23)CO1	0	-	40	-	0	0	0	0
COc1ccccc1OCCOCCOc1c(C)cc(C)cc1Br	0	0	0	0	0	0	-	-
Cc1cc(NN)nc(NS(=O)(=O)c2ccccc2Cl)n1	0	0	39	0	0	0	0	0
CN(C)S(=O)(=O)c1ccc(Cl)c(C(=O)NNC(=O)Cn2ccc(C(F)(F)F)n2)c1	0	-	-	-	-	0	-	-
COc1ccccc1-n1cc(-c2ccc([N+](=O)[O-])cc2)[nH]c1=S	0	0	32	0	0	0	0	0
